From ChEMBL document CHEMBL3784956, “Repositioning Antitubercular 6-Nitro-2,3-dihydroimidazo[2,1-b][1,3]oxazoles for Neglected Tropical Diseases: Structure-Activity Studies on a Preclinical Candidate for Visceral Leishmaniasis” (J Med Chem, 2016) come the findings set out here.

Data set [1] is described as follows: Stability in 0.1 M HCl at pH 1 at 20 degC. It counts as physicochemical. To be noted: buffer.
The nature of data set [2]: Metabolic stability in hamster liver microsomes assessed as parent compound remaining at 1 uM after 1 hr by LC-MS/MS analysis. It counts as ADME. To be noted: cricetinae, read-out: Stability. On the technique in general: Microsomes from liver hold many membrane-bound enzymes, among them those of drug oxidation.
The nature of data set [3]: Metabolic stability in human liver microsomes assessed as parent compound remaining at 1 uM after 1 hr by LC-MS/MS analysis. In kind it is ADME. To be noted: read-out: Stability.
Data set [4] is described as follows: Metabolic stability in CD1 mouse liver microsomes assessed as parent compound remaining at 1 uM after 1 hr by LC-MS/MS analysis. In kind it is ADME. To be noted: read-out: Stability.
Data set [5] can be described thus: AUC (last) in Swiss albino mouse at 1 mg/kg, iv by LCMS/MS analysis. In kind it is ADME, organism-based. On the set-up: dose 1 mg/kg, time 0 - last, route intravenous. To be noted: in vivo. Put shortly: (§1)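 Male Swiss Albino mice. Single intravenous dose of 1 mg/kg, or single oral dose of 12.5 or 25 mg/kg. Plasma parameters were derived for each route: CL, Vdss, t1/2, AUClast and C0 after iv; Cmax, Tmax and AUClast after oral. Oral bioavailability F (%) was taken from the oral and iv exposures.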

A short description of data set [6]: Half life in Swiss albino mouse at 1 mg/kg, iv by LCMS/MS analysis. It counts as ADME, organism-based. To be noted: in vivo. Put shortly: as §1
Data set [7] can be described thus: Tmax in Swiss albino mouse at 25 mg/kg, po by LCMS/MS analysis. To be noted: in vivo. It counts as ADME, organism-based. Put shortly:
as §1

Data set [8] in a line: Clearance in Swiss albino mouse at 1 mg/kg, iv by LCMS/MS analysis. In kind it is ADME, organism-based. To be noted: in vivo. Put shortly:
as §1

The nature of data set [9]: Volume of distribution at steady state in Swiss albino mouse at 1 mg/kg, iv by LCMS/MS analysis. In kind it is ADME, organism-based. To be noted: in vivo, read-out: Vdss. Put shortly:
as §1

Data set [10] in a line: Oral bioavailability in Swiss albino mouse at 25 mg/kg by LCMS/MS analysis. To be noted: in vivo. In kind it is ADME, organism-based. Put shortly:
as §1

Data set [11] is described as follows: Initial plasma concentration in Swiss albino mouse at 1 mg/kg, iv by LCMS/MS analysis. It counts as ADME, organism-based. Put shortly:
as §1

Data set [12] can be described thus: AUC (last) in Swiss albino mouse at 25 mg/kg, po by LCMS/MS analysis. In kind it is ADME, organism-based. Also on record: dose 25 mg/kg, route oral, time 0 - last. To be noted: in vivo. Put shortly: as §1
The nature of data set [13]: Cmax in Swiss albino mouse at 25 mg/kg, po by LCMS/MS analysis. In kind it is ADME, organism-based. On the set-up: dose 25 mg/kg, route oral. To be noted: in vivo. Put shortly: as §1
Data set [14] is described as follows: Oral bioavailability in Swiss albino mouse at 12.5 mg/kg by LCMS/MS analysis. It counts as ADME, organism-based. To be noted: in vivo. Put shortly: as §1
Data set [15] is described as follows: Tmax in Swiss albino mouse at 12.5 mg/kg, po by LCMS/MS analysis. It counts as ADME, organism-based. To be noted: in vivo. Put shortly:
as §1

Data set [16] is described as follows: AUC (last) in Swiss albino mouse at 12.5 mg/kg, po by LCMS/MS analysis. It counts as ADME, organism-based. Also on record: dose 12.5 mg/kg, route oral, time 0 - last. To be noted: in vivo. Put shortly: as §1
Data set [17] is described as follows: Cmax in Swiss albino mouse at 12.5 mg/kg, po by LCMS/MS analysis. It counts as ADME, organism-based. On the set-up: dose 12.5 mg/kg, route oral. To be noted: in vivo. Put shortly: as §1
The nature of data set [18]: Metabolic stability in hamster liver microsomes assessed as parent compound remaining at 1 uM after 30 mins by LC-MS/MS analysis. To be noted: cricetinae, read-out: Stability. In kind it is ADME.
Data set [19] can be described thus: Metabolic stability in CD1 mouse liver microsomes assessed as parent compound remaining at 1 uM after 30 mins by LC-MS/MS analysis. It counts as ADME. To be noted: read-out: Stability.
The nature of data set [20]: Metabolic stability in human liver microsomes assessed as parent compound remaining at 1 uM after 30 mins by LC-MS/MS analysis. To be noted: read-out: Stability. It counts as ADME.

Regarding `CC1(CNc2ccc(OC(F)(F)F)cc2)Cn2cc([N+](=O)[O-])nc2O1` (stereo not given), the Stability entry in [1] is “Unstable”.

`C[C@]1(COc2ccc(N3CCC(Oc4ccc(OC(F)(F)F)cc4)CC3)cc2)Cn2cc([N+](=O)[O-])nc2O1`: in data set [2], the remaining at 1 h, 1 µM was determined as 55%.

For the molecule `CC1(COc2ccc(C(F)(F)F)cn2)Cn2cc([N+](=O)[O-])nc2O1` (racemic), the remaining at 1 h, 1 µM in data set [3] amounted to 84%; in [4], 69%. Further, the Stability entry in data set [1] is given as “Unstable”.

Regarding `CC1(CN2CCN(c3ccc(F)cc3)CC2)Cn2cc([N+](=O)[O-])nc2O1` (stereo not given), the remaining at 1 h, 1 µM was 49% in data set [3] and 14% in data set [4].

As for `CC1(COc2ccc(OC(F)(F)F)cc2)Cn2cc([N+](=O)[O-])nc2O1` (racemic), the AUC(0-t) stood at 1690 ng·h/mL in data set [5] and 33500 ng·h/mL in data set [12]. Also, the half-life in data set [6] is 2.2 h. Further, the time to peak (Tmax) in data set [7] is 4 h. In [8], this molecule gave a clearance of 9.5 mL/min/kg. Besides, in data set [9], the Vd was found to be 1.7 L/kg. In data set [10], this molecule gave a bioavailability of 79%. In data set [11], this molecule yielded a C0 of 880 ng/mL. The Cmax in [13] was 4100 ng/mL.

Regarding `O=[N+]([O-])c1cn2c(n1)OC(COc1ccc(OC(F)(F)F)cc1)C2` (stereo not given), the AUC(0-t) in data set [5] stood at 1140 ng·h/mL; in data set [12], 14800 ng·h/mL. In [6], this molecule showed a half-life of 3.2 h. Moreover, the Tmax in data set [7] stood at 1 h. The clearance in data set [8] was found to be 13 mL/min/kg. In addition, in [9], the Vd is 2.2 L/kg. The bioavailability in data set [10] was found to be 52%. In addition, in [11], the C0 stood at 610 ng/mL. Besides, the Cmax in data set [13] amounted to 1800 ng/mL.

On to `C[C@]1(COc2ccc(OC(F)(F)F)cc2)Cn2cc([N+](=O)[O-])nc2O1`, for which the AUC(0-t) in data set [5] was determined as 1390 ng·h/mL; in [16], 15800 ng·h/mL. In data set [6], this molecule showed a half-life of 2.7 h. In data set [14], this molecule gave a bioavailability of 91%. The Tmax in [15] worked out at 2 h. The same molecule registered a clearance in data set [8] of 11 mL/min/kg. The Vd in [9] is 2.6 L/kg. In data set [17], this molecule yielded a Cmax of 1300 ng/mL. The C0 in data set [11] came out at 360 ng/mL.

Consider `CC1(COc2ccc(-c3ccc(F)cc3)cc2)Cn2cc([N+](=O)[O-])nc2O1` (racemic), for which the AUC(0-t) is 480 ng·h/mL in data set [5] and 7580 ng·h/mL in data set [12]. For the same molecule, the remaining at 0.5 h, 1 µM in data set [18] is 42%; in data set [19], 57%; in data set [20] it was 88%. The molecule further showed a half-life in data set [6] of 3.8 h. The Tmax in [7] came to 6 h. This molecule also gave a clearance in [8] of 28 mL/min/kg. Besides, in data set [9], the Vd is 7.5 L/kg. This molecule also had a bioavailability in data set [10] of 63%. Moreover, the C0 in [11] stood at 300 ng/mL. Besides, in data set [13], the highest concentration (Cmax) is 700 ng/mL.

`CC1(COc2ccc(-c3ccc(OC(F)(F)F)cc3)cc2)Cn2cc([N+](=O)[O-])nc2O1` (stereo not given): the exposure AUC(0-t) in data set [5] came to 2130 ng·h/mL; in [12], 9810 ng·h/mL. In [6], this molecule showed a half-life of 11 h. The time of peak concentration (Tmax) in data set [7] was determined as 6 h. Also, the clearance in [8] was determined as 7.6 mL/min/kg. For the same molecule, the Vd in [9] was 5.7 L/kg. In data set [10], the bioavailability came to 18%. In data set [11], this molecule yielded a C0 of 340 ng/mL. Moreover, in data set [13], the highest level (Cmax) was 290 ng/mL.

Usually AUC(0-t) stands for the area under the concentration-time curve up to a stated or last time point. A higher AUC(0-t) goes with more exposure. The half-life is the time needed for the level to fall by half in the phase considered. By Tmax is commonly meant the time from dosing to the highest level. As a reminder, the clearance is the rate of elimination divided by the concentration. A lower clearance goes with a low capacity for elimination. The term bioavailability denotes dose-corrected exposure relative to a reference, in per cent. Low readings indicate poor availability, high ones good availability. Usually Cmax stands for the highest concentration seen after dosing.
